For assay [1], the target named is T1, Serine protease hepsin (Homo sapiens, UniProt P05981). In words: Inhibition of doxycycline induced hepsin-mediated loss of desmosomal junctions in human MCF10A cells at 1 to 10 uM preincubated for 30 mins followed by doxycycline addition measured after 6 hrs by desmoglein 2 staining-based confocal immunofluorescence microscopic analysis. It is filed as cell-based. An outline of the steps:
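MCF10A-Indu20-hepsin cells on coverslips pretreated 30 min with 1 or 10 µM compound or DMSO, then 100 ng/mL Dox for 6 h. Desmoglein 2 immunofluorescence: continuous pericellular staining scored positive, discontinuous or absent scored negative. Cells counted in 10 fields per treatment across three biological replicates; reported as percentages.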

Assay [2] deals with Urokinase-type plasminogen activator (Homo sapiens, UniProt P00749). In words: Inhibition of recombinant C-terminal His10-tagged human uPA (M1 to L431 residues) expressed in mouse NS0 cells using Z-GGR-AMC as substrate after 15 mins by automated fluorescence assay. The method in brief: (§1)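 On-line assay integrated with the flow-synthesis platform: a 20 µL aliquot of each product solution captured automatically, HPLC-purified, then diluted and assayed.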

The target in assay [3] is T1, Serine protease hepsin. In words: Inhibition of hepsin-mediated conversion of Pro-HGF into active form in human Hs578T cells assessed as decrease in MET phosphorylation at 1 to 10 uM preincubated for 30 mins followed by recombinant human pro-HGF addition measured after 30 mins by immunoblot method. The class given is cell-based. The method in brief:
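Hs578T or HCC1937 breast cells incubated with DMSO or inhibitor, then 50 ng/mL recombinant human Pro-HGF added; MET pathway activation (phospho-MET) assessed by immunoblotting.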
For orientation: In western blotting, separated proteins are transferred to a membrane and probed.

In assay [4] the target is T1, Serine protease hepsin. In words: Inhibition of recombinant Hepsin (unknown origin).
The target of assay [5] is Serine protease hepsin (Homo sapiens, UniProt P05981, D161E/R162K). As to the kind of experiment: Inhibition of recombinant C-terminal His10-tagged human Hepsin (R45 to […] residues) D161E/ R162K double mutant expressed in mouse NS0 cells using Boc-QRR-AMC as substrate after 15 mins by automated fluorescence assay. The method in brief:
as §1

The target of assay [6] is T1, Serine protease hepsin. In words: Inhibition of doxycycline induced Hepsin in human MCF10A cells assessed as prevention in loss of HAI-1 level at 10 uM preincubated for 30 mins followed by doxycycline addition measured after 6 hrs by Immunoblot assay. It is filed as cell-based. An outline of the steps: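 MCF10A-Indu20-hepsin cells (Dox-inducible hepsin) pretreated 30 min with compound or DMSO, then hepsin induced with 100 ng/mL doxycycline for 6 h; HAI-1 protein scored by immunoblot.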

Assay [7] deals with T1, Serine protease hepsin. As to the kind of experiment: Inhibition of doxycycline induced Hepsin in human MCF10A cells using Boc-QRR-AMC as substrate preincubated for 24 hrs followed by doxycycline induction for 24 hrs and subsequent addition of substrate by fluorescence assay. The class given is cell-based.

SMILES strings stand for the structures. Activity calls are given as the source filed them. The calls are words filed in the database; no cut-off is given here.

Broadly, the IC50 is the concentration that gives 50% inhibition.

T1 sequence (P05981 1-162 limits assumed): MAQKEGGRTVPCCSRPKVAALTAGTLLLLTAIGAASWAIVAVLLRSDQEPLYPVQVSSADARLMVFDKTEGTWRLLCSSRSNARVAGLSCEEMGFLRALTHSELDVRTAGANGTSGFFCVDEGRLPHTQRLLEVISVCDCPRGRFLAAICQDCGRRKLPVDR
T1 sequence (P05981 163-417 limits assumed): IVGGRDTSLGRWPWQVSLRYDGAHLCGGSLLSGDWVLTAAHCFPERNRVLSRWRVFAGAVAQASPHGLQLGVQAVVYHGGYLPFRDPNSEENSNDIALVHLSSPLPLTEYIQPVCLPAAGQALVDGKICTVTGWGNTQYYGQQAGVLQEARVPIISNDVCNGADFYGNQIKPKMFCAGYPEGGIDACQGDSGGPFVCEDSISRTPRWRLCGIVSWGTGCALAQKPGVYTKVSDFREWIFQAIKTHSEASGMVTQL

Turning to `CCOC(=O)N1CCN(C(=O)[C@@H](Cc2cccc(C(=N)N)c2)NS(=O)(=O)c2c(C(C)C)cc(C(C)C)cc2C(C)C)CC1`, the inhibition entry on Serine protease hepsin [1] and on Serine protease hepsin [6] was “inactive” each time. The 50% inhibitory concentration (IC50) in assay [2] amounted to 0.285 µM; on Serine protease hepsin [4], 3 µM; on Serine protease hepsin [5], 3.35 µM; at Serine protease hepsin [7], 6.49 µM. For the same molecule, the inhibition entry at Serine protease hepsin [3] is “Active”.
